Data from ChEMBL document CHEMBL1123585, “Differential effects of N-terminal modifications on the biological potencies of growth hormone releasing factor analogues with varying chain lengths” (1987).

Legend:
[1] = target: T1, Growth hormone-releasing hormone receptor (Rattus norvegicus) (UniProt Q02644); assay: Tested for the potency of growth hormone (GRF) on subcutaneous administration in anesthetized male Charles River rats; type: functional, organism-based
T1 sequence (whole entry): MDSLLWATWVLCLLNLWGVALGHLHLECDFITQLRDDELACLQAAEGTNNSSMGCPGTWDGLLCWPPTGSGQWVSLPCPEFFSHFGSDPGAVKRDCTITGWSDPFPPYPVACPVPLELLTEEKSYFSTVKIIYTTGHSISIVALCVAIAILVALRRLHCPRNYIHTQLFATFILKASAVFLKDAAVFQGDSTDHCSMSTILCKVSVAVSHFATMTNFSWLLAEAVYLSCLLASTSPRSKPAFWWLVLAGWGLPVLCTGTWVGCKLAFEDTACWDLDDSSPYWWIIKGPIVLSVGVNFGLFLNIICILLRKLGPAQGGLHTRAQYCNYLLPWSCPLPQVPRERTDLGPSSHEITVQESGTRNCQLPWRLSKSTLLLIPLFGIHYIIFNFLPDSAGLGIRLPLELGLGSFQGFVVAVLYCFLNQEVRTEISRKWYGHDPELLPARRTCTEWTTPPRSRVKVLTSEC
Method in brief: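 Pentobarbital-anesthetized male rats (175-275 g), six to nine per group, received two subcutaneous doses of analogue or of reference GRF(1-29)NH2, in 0.5 mL, 30 min after anesthesia. Plasma GH measured by RIA 15 min later. Potency with 95% confidence limits calculated from a four-point assay design by the Pugsley method.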

[2] = test system: Rattus norvegicus; assay: Effect on growth hormone release(GRF) was determined in nembutal-anesthetized rat, at dose of 0.4 ug/100 g body weight.; type: functional, organism-based
Method in brief: (§1)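 Male Charles River rats (175-275 g), anesthetized with sodium pentobarbital 6 mg/100 g body weight. Six to nine per group. Peptide or saline given subcutaneously in 0.5 mL, 30 min after anesthetic. Jugular vein blood taken 15 min post-injection. Plasma GH measured by radioimmunoassay and reported as ng/mL, mean ± SEM.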

[3] = test system: Rattus norvegicus; assay: Effect on growth hormone release(GRF) was determined in nembutal-anesthetized rat, at dose of 1 ug/100 g body weight.; type: functional, organism-based; method in brief: as §1
[4] = test system: Rattus norvegicus; assay: Effect on growth hormone release(GRF) was determined in nembutal-anesthetized rat, at dose of 40 ug/100 g body weight.; type: functional, organism-based; method in brief: as §1
[5] = target: T1, Growth hormone-releasing hormone receptor (Rattus norvegicus); assay: Effect on growth hormone release(GRF) was determined in nembutal-anesthetized rat, at dose of 100 ug/100 g body weight.; type: functional; method in brief: as §1
[6] = test system: Rattus norvegicus; assay: Effect on growth hormone release (GRF) was determined in nembutal-anesthetized rat, at dose of 62.5 ug/100 g body weight.; type: functional, organism-based; method in brief: as §1
[7] = target: T1, Growth hormone-releasing hormone receptor (Rattus norvegicus); assay: In vitro rat pituitary cell growth hormone response was obtained; type: functional, cell-based; conditions: Pituitary gland cell
[8] = test system: Rattus norvegicus; assay: Effect on growth hormone release (GRF) was determined in nembutal-anesthetized rat, at dose of 25 ug/100 g body weight.; type: functional, organism-based; method in brief: as §1
[9] = species: Rattus norvegicus; assay: In vitro rat pituitary cell growth hormone response to the compound was obtained; type: functional, Pituitary gland cell
[10] = test system: Rattus norvegicus; assay: Effect on growth hormone release(GRF) was determined in nembutal-anesthetized rat, at dose of 0.2 ug/100 g body weight.; type: functional, organism-based; method in brief: as §1
[11] = test system: Rattus norvegicus; assay: Effect on growth hormone release(GRF) was determined in nembutal-anesthetized rat, at dose of 0.5 ug/100 g body weight.; type: functional, organism-based; method in brief: as §1
[12] = test system: Rattus norvegicus; assay: Effect on growth hormone release(GRF) was determined in nembutal-anesthetized rat, at dose of 125 ug/100 g body weight.; type: functional, organism-based; method in brief: as §1
[13] = test system: Rattus norvegicus; assay: Effect on growth hormone release(GRF) was determined in nembutal-anesthetized rat, at dose of 50 ug/100 g body weight.; type: functional, organism-based; method in brief: as §1
[14] = test system: Rattus norvegicus; assay: Effect on growth hormone release(GRF) was determined in nembutal-anesthetized rat, at dose of 25 ug/100 g body weight.; type: functional, organism-based; method in brief: as §1
[15] = test system: Rattus norvegicus; assay: Effect on growth hormone release(GRF) was determined in nembutal-anesthetized rat, at dose of 10 ug/100 g body weight.; type: functional, organism-based; method in brief: as §1
[16] = test system: Rattus norvegicus; assay: Effect on growth hormone release(GRF) was determined in nembutal-anesthetized rat, at dose of 80 ug/100 g body weight.; type: functional, organism-based; method in brief: as §1
[17] = test system: Rattus norvegicus; assay: Effect on growth hormone release(GRF) was determined in nembutal-anesthetized rat, at dose of 32 ug/100 g body weight.; type: functional, organism-based; method in brief: as §1

CC[C@H](C)[C@H](NC(=O)[C@H](C)NC(=O)[C@H](CC(=O)O)NC(=O)[C@@H](C)N(C)C(=O)[C@@H](N)Cc1ccc(O)cc1)C(=O)N[C@@H](Cc1ccccc1)C(=O)N[C@H](C(=O)N[C@@H](CC(N)=O)C(=O)N[C@@H](CO)C(=O)N[C@@H](Cc1ccc(O)cc1)C(=O)N[C@@H](CCCN=C(N)N)C(=O)N[C@@H](CCCCN)C(=O)N[C@H](C(=O)N[C@@H](CC(C)C)C(=O)NCC(=O)N[C@@H](CCC(N)=O)C(=O)N[C@@H](CC(C)C)C(=O)N[C@@H](CO)C(=O)N[C@@H](C)C(=O)N[C@@H](CCCN=C(N)N)C(=O)N[C@@H](CCCCN)C(=O)N[C@@H](CC(C)C)C(=O)N[C@@H](CC(C)C)C(=O)N[C@@H](CCC(N)=O)C(=O)N[C@@H](CC(=O)O)C(=O)N[C@H](C(=O)N[C@@H](CCSC)C(=O)N[C@@H](CO)C(=O)N[C@@H](CCCN=C(N)N)C(N)=O)[C@@H](C)CC)C(C)C)[C@@H](C)O
Potency [1]: 1630%
Plasma GH release [2]: 761 ng/mL
Plasma GH release [3]: 1720 ng/mL

CC[C@H](C)[C@H](NC(=O)[C@H](C)NC(=O)[C@H](CC(=O)O)NC(=O)[C@H](C)NC(=O)[C@@H](N)Cc1ccc(O)cc1)C(=O)N[C@@H](Cc1ccccc1)C(=O)N[C@H](C(=O)N[C@@H](CC(N)=O)C(=O)N[C@@H](CO)C(=O)N[C@@H](Cc1ccc(O)cc1)C(=O)N[C@@H](CCCN=C(N)N)C(=O)N[C@@H](CCCCN)C(=O)N[C@H](C(=O)N[C@@H](CC(C)C)C(=O)NCC(=O)N[C@@H](CCC(N)=O)C(=O)N[C@@H](CC(C)C)C(=O)N[C@@H](CO)C(=O)N[C@@H](C)C(=O)N[C@@H](CCCN=C(N)N)C(=O)N[C@@H](CCCCN)C(=O)N[C@@H](CC(C)C)C(=O)N[C@@H](CC(C)C)C(=O)N[C@@H](CCCN=C(N)N)C(N)=O)C(C)C)[C@@H](C)O
Plasma GH release [4]: 392 ng/mL
Potency [1]: < 1%
Plasma GH release [5]: 406 ng/mL

H-YADAIFTNSYRKVLGQLSARKLLQDILSR-NH2
Plasma GH release [6]: 1720 ng/mL
Potency [1]: 57%
Potency [7]: 2%
Plasma GH release [8]: 1410 ng/mL

CC[C@H](C)[C@H](NC(=O)[C@H](C)NC(=O)[C@H](CC(=O)O)NC(=O)[C@@H](C)NC(=O)[C@@H](N)Cc1ccc(O)cc1)C(=O)N[C@@H](Cc1ccccc1)C(=O)N[C@H](C(=O)N[C@@H](CC(N)=O)C(=O)N[C@@H](CO)C(=O)N[C@@H](Cc1ccc(O)cc1)C(=O)N[C@@H](CCCN=C(N)N)C(=O)N[C@@H](CCCCN)C(=O)N[C@H](C(=O)N[C@@H](CC(C)C)C(=O)NCC(=O)N[C@@H](CCC(N)=O)C(=O)N[C@@H](CC(C)C)C(=O)N[C@@H](CO)C(=O)N[C@@H](C)C(=O)N[C@@H](CCCN=C(N)N)C(=O)N[C@@H](CCCCN)C(=O)N[C@@H](CC(C)C)C(=O)N[C@@H](CC(C)C)C(=O)N[C@@H](CCC(N)=O)C(=O)N[C@@H](CC(=O)O)C(=O)N[C@H](C(=O)N[C@@H](CC(C)C)C(N)=O)[C@@H](C)CC)C(C)C)[C@@H](C)O (stereo in doubt; 3)
Plasma GH release [4]: 741 ng/mL
Potency [1]: < 5%
Potency [7]: 0.001%
Plasma GH release [5]: 507 ng/mL

CC[C@H](C)[C@H](NC(=O)[C@H](C)NC(=O)[C@H](CC(=O)O)NC(=O)[C@@H](C)NC(=O)[C@@H](N)Cc1ccc(O)cc1)C(=O)N[C@@H](Cc1ccccc1)C(=O)N[C@H](C(=O)N[C@@H](CC(N)=O)C(=O)N[C@@H](CO)C(=O)N[C@@H](Cc1ccc(O)cc1)C(=O)N[C@@H](CCCN=C(N)N)C(=O)N[C@@H](CCCCN)C(=O)N[C@H](C(=O)N[C@@H](CC(C)C)C(=O)NCC(=O)N[C@@H](CCC(N)=O)C(=O)N[C@@H](CC(C)C)C(=O)N[C@@H](CO)C(=O)N[C@@H](C)C(=O)N[C@@H](CCCN=C(N)N)C(=O)N[C@@H](CCCCN)C(=O)N[C@@H](CC(C)C)C(=O)N[C@@H](CC(C)C)C(=O)N[C@@H](CCC(N)=O)C(=O)N[C@@H](CC(=O)O)C(=O)N[C@H](C(=O)N[C@@H](CCSC)C(=O)N[C@@H](CO)C(=O)N[C@@H](CCCN=C(N)N)C(N)=O)[C@@H](C)CC)C(C)C)[C@@H](C)O
Potency [9]: 5340%
Plasma GH release [10]: 1210 ng/mL
Potency [1]: 4450%
Plasma GH release [11]: 2180 ng/mL

CC[C@H](C)[C@H](NC(=O)[C@H](C)NC(=O)[C@H](CC(=O)O)NC(=O)[C@@H](C)NC(=O)[C@@H](N)Cc1ccc(O)cc1)C(=O)N[C@@H](Cc1ccccc1)C(=O)N[C@H](C(=O)N[C@@H](CC(N)=O)C(=O)N[C@@H](CO)C(=O)N[C@@H](Cc1ccc(O)cc1)C(=O)N[C@@H](CCCN=C(N)N)C(=O)N[C@@H](CCCCN)C(=O)N[C@H](C(=O)N[C@@H](CC(C)C)C(=O)NCC(=O)N[C@@H](CCC(N)=O)C(=O)N[C@@H](CC(C)C)C(=O)N[C@@H](CO)C(=O)N[C@@H](C)C(=O)N[C@@H](CCCN=C(N)N)C(=O)N[C@@H](CCCCN)C(=O)N[C@@H](CC(C)C)C(=O)N[C@@H](CC(C)C)C(=O)N[C@@H](CCCN=C(N)N)C(N)=O)C(C)C)[C@@H](C)O
Plasma GH release [12]: 2790 ng/mL
Potency [1]: 20%
Plasma GH release [13]: 1020 ng/mL

CC[C@H](C)[C@H](NC(=O)[C@H](C)NC(=O)[C@H](CC(=O)O)NC(=O)[C@H](C)NC(=O)[C@@H](N)Cc1ccc(O)cc1)C(=O)N[C@@H](Cc1ccccc1)C(=O)N[C@H](C(=O)N[C@@H](CC(N)=O)C(=O)N[C@@H](CO)C(=O)N[C@@H](Cc1ccc(O)cc1)C(=O)N[C@@H](CCCN=C(N)N)C(=O)N[C@@H](CCCCN)C(=O)N[C@H](C(=O)N[C@@H](CC(C)C)C(=O)NCC(=O)N[C@@H](CCC(N)=O)C(=O)N[C@@H](CC(C)C)C(=O)N[C@@H](CO)C(=O)N[C@@H](C)C(=O)N[C@@H](CCCN=C(N)N)C(=O)N[C@@H](CCCCN)C(=O)N[C@@H](CC(C)C)C(=O)N[C@@H](CC(C)C)C(=O)N[C@@H](CCC(N)=O)C(=O)N[C@@H](CC(=O)O)C(=O)N[C@H](C(=O)N[C@@H](CCSC)C(=O)N[C@@H](CO)C(=O)N[C@@H](CCCN=C(N)N)C(N)=O)[C@@H](C)CC)C(C)C)[C@@H](C)O
Plasma GH release [14]: 2570 ng/mL
Potency [1]: 100%
Potency [7]: 100%
Plasma GH release [15]: 1180 ng/mL

CC[C@H](C)[C@H](NC(=O)[C@H](C)NC(=O)[C@H](CC(=O)O)NC(=O)[C@@H](C)NC(=O)[C@@H](N)Cc1ccc(O)cc1)C(=O)N[C@@H](Cc1ccccc1)C(=O)N[C@H](C(=O)N[C@@H](CC(N)=O)C(=O)N[C@@H](CO)C(=O)N[C@@H](Cc1ccc(O)cc1)C(=O)N[C@@H](CCCN=C(N)N)C(=O)N[C@@H](CCCCN)C(=O)N[C@H](C(=O)N[C@@H](CC(C)C)C(=O)NCC(=O)N[C@@H](CCC(N)=O)C(=O)N[C@@H](CC(C)C)C(=O)N[C@@H](CO)C(=O)N[C@@H](C)C(=O)N[C@@H](CCCN=C(N)N)C(=O)N[C@@H](CCCCN)C(=O)N[C@@H](CC(C)C)C(=O)N[C@@H](CC(C)C)C(=O)N[C@@H](CCC(N)=O)C(N)=O)C(C)C)[C@@H](C)O
Plasma GH release [16]: 1370 ng/mL
Potency [1]: 16%
Potency [7]: 0.004%
Plasma GH release [17]: 499 ng/mL
